Activity calls are given as the source filed them. No cut-off for these calls is given here.
Legend:
Type in all cases: functional
[1] = system: HCT-15; experiment: Growth inhibition of human HCT15 cells at 10 uM after 48 hrs by SRB assay; settings: HCT-15, 48 h, read-out: GI
Summary of the method: (§1)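 Cells grown in RPMI 1640 with 5% FBS and 2 mM L-glutamine, plated at 5000–40,000 cells/well by doubling time and preincubated 24 h (37 °C, 5% CO2); a time-zero plate is TCA-fixed. Single dose added, then 48 h incubation. Fixed with cold TCA, stained with 0.4% SRB, dye solubilized in 10 mM Tris base, absorbance at 515 nm; percent growth vs time-zero and untreated control.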

[2] = system: COLO 205; experiment: Growth inhibition of human COLO205 cells at 10 uM after 48 hrs by SRB assay; settings: COLO 205, 48 h, read-out: GI; summary of the method: as §1
[3] = Growth inhibition of human HCC2998 cells at 10 uM after 48 hrs by SRB assay; settings: HCC 2998, 48 h, read-out: GI; summary of the method: as §1
[4] = system: NCI-H322M; experiment: Growth inhibition of human NCI-H322M cells at 10 uM after 48 hrs by SRB assay; settings: read-out: GI; summary of the method: as §1
[5] = system: NCI-H226; experiment: Growth inhibition of human NCI-H226 cells at 10 uM after 48 hrs by SRB assay; settings: NCI-H226, 48 h, read-out: GI; summary of the method: as §1
[6] = system: NCI-H23; experiment: Growth inhibition of human NCI-H23 cells at 10 uM after 48 hrs by SRB assay; settings: NCI-H23, 48 h, read-out: GI; summary of the method: as §1
[7] = system: HOP-92; experiment: Growth inhibition of human HOP92 cells at 10 uM after 48 hrs by SRB assay; settings: HOP-92, 48 h, read-out: GI; summary of the method: as §1
[8] = system: MOLT-4; experiment: Growth inhibition of human MOLT4 cells at 10 uM after 48 hrs by SRB assay; settings: MOLT-4, 48 h, read-out: GI; summary of the method: as §1
[9] = system: CCRF-CEM; experiment: Growth inhibition of human CCRF-CEM cells at 10 uM after 48 hrs by SRB assay; settings: read-out: GI; summary of the method: as §1
[10] = system: K562; experiment: Growth inhibition of human K562 cells at 10 uM after 48 hrs by SRB assay; settings: K562, 48 h, read-out: GI; summary of the method: as §1
[11] = system: SR; experiment: Growth inhibition of human SR cells at 10 uM after 48 hrs by SRB assay; settings: read-out: GI
Summary of the method: (§2)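 NCI 60-cell-line screen with a single 10 µM dose. Cells are grown in RPMI 1640 with 5% FBS and 2 mM L-glutamine, plated at 5000–40,000 cells/well according to doubling time, and preincubated 24 h at 37 °C, 5% CO2; time-zero plates are TCA-fixed at that point. Drug exposure is 48 h. Adherent cells are fixed with cold TCA, stained with 0.4% SRB in 1% acetic acid and read at 515 nm. Percent growth is calculated relative to time-zero and untreated controls and reported as GI%.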

[12] = system: A549; experiment: Growth inhibition of human A549 cells at 10 uM after 48 hrs by SRB assay; settings: A549, 48 h, read-out: GI; summary of the method: as §1
[13] = system: RPMI-8226; experiment: Growth inhibition of human RPMI8226 cells at 10 uM after 48 hrs by SRB assay; settings: RPMI-8226, 48 h, read-out: GI; summary of the method: as §1
[14] = system: MDA-MB-468; experiment: Growth inhibition of human MDA-MB-468 cells at 10 uM after 48 hrs by SRB assay; summary of the method: as §1
[15] = system: MDA-MB-231; experiment: Growth inhibition of human MDA-MB-231 cells at 10 uM after 48 hrs by SRB assay; settings: MDA-MB-231, 48 h, read-out: GI; summary of the method: as §1
[16] = system: PC-3; experiment: Growth inhibition of human PC3 cells at 10 uM after 48 hrs by SRB assay; settings: PC-3, 48 h, read-out: GI; summary of the method: as §1
[17] = system: DU-145; experiment: Growth inhibition of human DU145 cells at 10 uM after 48 hrs by SRB assay; settings: DU-145, 48 h, read-out: GI; summary of the method: as §1
[18] = system: UO-31; experiment: Growth inhibition of human UO31 cells at 10 uM after 48 hrs by SRB assay; settings: UO-31, 48 h, read-out: GI; summary of the method: as §2
[19] = system: RXF 393; experiment: Growth inhibition of human RXF393 cells at 10 uM after 48 hrs by SRB assay; settings: RXF 393, 48 h, read-out: GI; summary of the method: as §1
[20] = system: A498; experiment: Growth inhibition of human A498 cells at 10 uM after 48 hrs by SRB assay; settings: A498, 48 h, read-out: GI; summary of the method: as §1
[21] = system: ACHN; experiment: Growth inhibition of human ACHN cells at 10 uM after 48 hrs by SRB assay; settings: read-out: GI; summary of the method: as §1
[22] = system: CAKI-1; experiment: Growth inhibition of human Caki1 cells at 10 uM after 48 hrs by SRB assay; settings: CAKI-1, 48 h, read-out: GI; summary of the method: as §1
[23] = system: SK-OV-3; experiment: Growth inhibition of human SKOV3 cells at 10 uM after 48 hrs by SRB assay; settings: SK-OV-3, 48 h, read-out: GI; summary of the method: as §2
[24] = Growth inhibition of human NCI-ADR-RES cells at 10 uM after 48 hrs by SRB assay; settings: read-out: GI; summary of the method: as §1
[25] = system: OVCAR-4; experiment: Growth inhibition of human OVCAR4 cells at 10 uM after 48 hrs by SRB assay; settings: OVCAR-4, 48 h, read-out: GI; summary of the method: as §1
[26] = system: OVCAR-3; experiment: Growth inhibition of human OVCAR3 cells at 10 uM after 48 hrs by SRB assay; settings: OVCAR-3, 48 h, read-out: GI; summary of the method: as §1
[27] = system: IGROV-1; experiment: Growth inhibition of human IGROV1 cells at 10 uM after 48 hrs by SRB assay; settings: IGROV-1, 48 h, read-out: GI; summary of the method: as §1
[28] = system: UACC-62; experiment: Growth inhibition of human UACC62 cells at 10 uM after 48 hrs by SRB assay; settings: UACC-62, 48 h, read-out: GI; summary of the method: as §2
[29] = system: UACC-257; experiment: Growth inhibition of human UACC257 cells at 10 uM after 48 hrs by SRB assay; settings: UACC-257, 48 h, read-out: GI; summary of the method: as §2
[30] = system: SK-MEL-28; experiment: Growth inhibition of human SK-MEL-28 cells at 10 uM after 48 hrs by SRB assay; settings: SK-MEL-28, 48 h, read-out: GI; summary of the method: as §1
[31] = system: SK-MEL-2; experiment: Growth inhibition of human SK-MEL-2 cells at 10 uM after 48 hrs by SRB assay; settings: SK-MEL-2, 48 h, read-out: GI; summary of the method: as §1
[32] = system: M14; experiment: Growth inhibition of human M14 cells at 10 uM after 48 hrs by SRB assay; settings: M14, 48 h, read-out: GI; summary of the method: as §1
[33] = system: SNB-75; experiment: Growth inhibition of human SNB75 cells at 10 uM after 48 hrs by SRB assay; settings: SNB-75, 48 h, read-out: GI; summary of the method: as §2
[34] = system: SF-295; experiment: Growth inhibition of human SF295 cells at 10 uM after 48 hrs by SRB assay; settings: SF-295, 48 h, read-out: GI; summary of the method: as §1
[35] = system: SF-539; experiment: Growth inhibition of human SF539 cells at 10 uM after 48 hrs by SRB assay; settings: SF-539, 48 h, read-out: GI; summary of the method: as §1
[36] = system: SF-268; experiment: Growth inhibition of human SF268 cells at 10 uM after 48 hrs by SRB assay; settings: SF-268, 48 h, read-out: GI; summary of the method: as §1

Compound	inhibition of growth at 10 µM [1] [%]	inhibition of growth at 10 µM [2] [%]	inhibition of growth at 10 µM [3] [%]	inhibition of growth at 10 µM [4] [%]	inhibition of growth at 10 µM [5] [%]	inhibition of growth at 10 µM [6] [%]	inhibition of growth at 10 µM [7] [%]	inhibition of growth at 10 µM [8] [%]	inhibition of growth at 10 µM [9] [%]	inhibition of growth at 10 µM [10] [%]	inhibition of growth at 10 µM [11] [%]	inhibition of growth at 10 µM [12] [%]	inhibition of growth at 10 µM [13] [%]	inhibition of growth at 10 µM [15] [%]	inhibition of growth at 10 µM [16] [%]	inhibition of growth at 10 µM [17] [%]	inhibition of growth at 10 µM [18] [%]	inhibition of growth at 10 µM [19] [%]	inhibition of growth at 10 µM [20] [%]	inhibition of growth at 10 µM [21] [%]	also measured
O=c1c2cccc3c(N4CCOCC4)ccc(c32)c2nc3ccccc3n12	< 20	< 20	26.8	< 20	< 20	23.1	40.8	< 20	< 20	< 20	< 20	< 20	< 20	< 20	< 20	< 20	34.1	< 20	< 20	< 20	growth inhibition (GI) [14]: Active; inhibition of growth at 10 µM [22]: 30.4%; inhibition of growth at 10 µM [23]: < 20%; inhibition of growth at 10 µM [24]: < 20%; inhibition of growth at 10 µM [25]: 30.1%; inhibition of growth at 10 µM [26]: < 20%; inhibition of growth at 10 µM [27]: 41.7%; inhibition of growth at 10 µM [28]: 37.9%; inhibition of growth at 10 µM [29]: < 20%; inhibition of growth at 10 µM [30]: < 20%; inhibition of growth at 10 µM [31]: < 20%; inhibition of growth at 10 µM [32]: < 20%; inhibition of growth at 10 µM [33]: 20.9%; inhibition of growth at 10 µM [34]: < 20%; inhibition of growth at 10 µM [35]: < 20%; inhibition of growth at 10 µM [36]: < 20%
O=c1c2cccc3c(N4CCCC4)ccc(c32)c2nc3ccccc3n12	21.4	36.4	29.6	< 20	44.7	31.8	59.3	97.4	46.3	24	79.8	67.4	24.3	22.9	32.1	21.9	43.8	< 20	62	47.6	inhibition of growth at 10 µM ([14]; MDA-MB-468, 48 h, read-out: GI): < 20%; inhibition of growth at 10 µM [22]: 48.7%; inhibition of growth at 10 µM [23]: 20.9%; inhibition of growth at 10 µM [24]: < 20%; inhibition of growth at 10 µM [25]: 21.2%; inhibition of growth at 10 µM [26]: < 20%; inhibition of growth at 10 µM [27]: 42.9%; inhibition of growth at 10 µM [28]: 37.5%; inhibition of growth at 10 µM [29]: < 20%; inhibition of growth at 10 µM [30]: < 20%; inhibition of growth at 10 µM [31]: < 20%; inhibition of growth at 10 µM [32]: < 20%; inhibition of growth at 10 µM [33]: 27%; inhibition of growth at 10 µM [34]: 40.2%; inhibition of growth at 10 µM [35]: < 20%; inhibition of growth at 10 µM [36]: < 20%
